Assay results as given in ChEMBL document CHEMBL4715831, “Design and synthesis of 2-((1H-indol-3-yl)thio)-N-phenyl-acetamides as novel dual inhibitors of respiratory syncytial virus and influenza virus A” (Eur J Med Chem, 2020).

Assays:
Influenza A virus [1] = experiment: Antiviral activity against Influenza A virus A/WSN/33(H1N1) infected in MDCK cells measured after 24 hrs by Gaussia luciferase reporter gene method; assay type: functional, organism-based; conditions: A/WSN/1933(H1N1)
In short: (§1)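 MDCK cells infected with IAV A/WSN/33 (H1N1) or H3N2 for 1 h at room temperature, then cultured in fresh DMEM with serially diluted compound for 24 h at 37 °C. Gluc activity in the medium read with coelenterazine-h (16.7 μM in PBS). Normalized to control set as 100%; ribavirin positive control; mean ± SD of three experiments.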

Influenza A virus [2] = experiment: Antiviral activity against Influenza A virus A/WSN/33(H1N1) infected in HEK293T cells assessed as relative fluorescence intensity at 20 uM pretreated for 2 hrs followed by viral infection and measured after 24 hrs by Gaussia luciferase reporter gene method; assay type: functional, A/WSN/1933(H1N1); conditions: time 26 hrs
In short: (§2)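 Time-of-addition assay: compound at 20 μM added before infection or at infection (0 h) in HEK293T-Gluc cells infected with A/WSN/33 (H1N1). Supernatant Gaussia luciferase measured after 24 h with coelenterazine-h. Values normalized to the DMSO control, set as 100%; ribavirin positive control. Mean ± SD, three independent experiments.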

Influenza A virus [3] = experiment: Antiviral activity against Influenza A virus A/WSN/33(H1N1) infected in HEK293T cells co-transfected with NP/PA/PB1/PB2 complex assessed as inhibition of viral replication after 24 hrs by mini-genome replicon system based luciferase assay; assay type: functional, organism-based; conditions: A/WSN/1933(H1N1); for EC50: HEK-293T
In short: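 Minigenome assay: vRNA transcription read as luciferase activity 24 h after transfection. Normalized to control set as 100%. Mean ± SD of three independent experiments.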

[4] = Safety index, ratio of CC50 for human HEp-2 cells to EC50 for GFP-fused wild-type RSV subgroup A long infected in human HEp-2 cells; assay type: toxicity, cell-based; conditions: read-out: Ratio CC50/EC50
[5] = Cytotoxicity against HEK293T cells assessed as reduction in cell viability measured after 48 hrs by CCK8 assay; assay type: cell-based, HEK-293T; conditions: human
In short: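 293T cells treated for 48 h with six compound concentrations from 12.5 to 200 μM, with DMSO-only cells as control. CCK-8 then added for 1 h at 37 °C and OD read at 450 nm. Mean ± SD of three experiments.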

[6] = test system: Respiratory syncytial virus; experiment: Antiviral activity against GFP-fused wild-type RSV subgroup A Long infected in human HEp-2 cells measured 24 to 72 hrs post infection by fluorescence assay; assay type: functional, cell-based
In short: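 HEp-2 cells plated, then after 24 h infected with RSV-mGFP using 3-fold serially diluted inocula starting from 3 × 10^4 pfu/well. Compounds came from a 100 mM DMSO stock, diluted as indicated. RFU read at 479/517 nm at 24, 48 and 72 h post-infection, with non-infected cells as background. Mean ± SD of at least three experiments.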

Influenza A virus [7] = experiment: Antiviral activity against Influenza A virus A/WSN/33(H1N1) infected in human HEK293T cells measured after 24 hrs by Gaussia luciferase reporter gene method; assay type: functional, organism-based; conditions: A/WSN/1933(H1N1); for EC50: HEK-293T
In short: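 HEK293T cells carrying a Gaussia luciferase reporter that is activated by IAV, infected with A/WSN/33 (H1N1) for 1 h at room temperature, then cultured 24 h at 37 °C with serially diluted compound. Supernatant Gluc read with coelenterazine-h (16.7 μM in PBS) as 0.5-s photon counts. Normalized to control set as 100%; ribavirin positive control; three experiments.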

Influenza A virus [8] = experiment: Antiviral activity against Influenza A virus A/WSN/33(H1N1) infected in HEK293T cells assessed as relative fluorescence intensity at 20 uM measured after 24 hrs by Gaussia luciferase reporter gene method; assay type: functional, A/WSN/1933(H1N1); in short: as §2
[9] = Safety index, ratio of CC50 for HEK293T cells to EC50 for antiviral activity against Influenza A virus A/WSN/33(H1N1) infected in human HEK293T cells; assay type: toxicity, cell-based; conditions: read-out: Ratio CC50/EC50
Influenza A virus [10] = experiment: Antiviral activity against Influenza A virus A/WSN/33(H1N1) infected in HEK293T cells assessed as inhibition of viral replication at 20 uM measured after 24 hrs by Gaussia luciferase reporter gene method relative to control; assay type: functional; conditions: A/WSN/1933(H1N1), HEK-293T; in short: as §2
Influenza A virus [11] = experiment: Antiviral activity against Influenza A virus A/WSN/33(H1N1) infected in human HEK293T cells assessed as inhibition of viral replication at 10 uM measured after 24 hrs by Gaussia luciferase reporter gene method relative to control; assay type: functional; conditions: A/WSN/1933(H1N1), HEK-293T
[12] = Antiviral activity against H3N2 infected in MDCK cells measured after 24 hrs by Gaussia luciferase reporter gene method; assay type: functional, cell-based, H3N2 subtype; conditions: Influenza A virus; in short: as §1
[13] = Cytotoxicity against human HEp-2 cells assessed as reduction in cell viability measured after 48 hrs by MTS assay; assay type: cell-based
In short: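 HEp-2 cells plated; after 24 h, compound added and cells incubated 48 h. MTS (2 mg/ml) then added for 3 h at 37 °C in 5% CO2 and absorbance read at 490 nm. Untreated control set as 100%.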

Influenza A virus [14] = experiment: Antiviral activity against Influenza A virus A/WSN/33(H1N1) infected in HEK293T cells assessed as inhibition of viral replication at 20 uM pretreated for 2 hrs followed by viral infection and measured after 24 hrs by Gaussia luciferase reporter gene method relative to control; assay type: functional; conditions: A/WSN/1933(H1N1), HEK-293T, time 26 hrs; in short: as §2
[15] = test system: Respiratory syncytial virus; experiment: Antiviral activity against GFP-fused wild-type RSV subgroup A Long infected in human HEp-2 cells at 50 uM measured 24 to 72 hrs post infection by fluorescence assay relative to control; assay type: functional; conditions: time 24-72 hrs
[16] = Cytotoxicity against human HEp-2 cells assessed as cell viability at 50 uM measured after 48 hrs by MTS assay relative to control; assay type: cell-based; conditions: read-out: Activity
[17] = test system: Respiratory syncytial virus; experiment: Antiviral activity against GFP-fused wild-type RSV subgroup A Long infected in human HEp-2 cells assessed as reduction in viral infection at 20 uM measured 24 to 72 hrs post infection by fluorescence assay relative to control; assay type: functional, Respiratory syncytial virus type A; set-up: scale not given: the % may be the effect or the level left; conditions: time 24-72 hrs
In short: (§3)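 RSV-mGFP infection of HEp-2 cells with compound at 20 μM added at the time of infection (0 h). Fluorescence read at excitation 479 nm and emission 517 nm at 24, 48 and 72 h post-infection. Values normalized to the DMSO control, set as 1; ribavirin was the positive control. Mean ± SD of three independent experiments.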

[18] = test system: Respiratory syncytial virus; experiment: Antiviral activity against GFP-fused wild-type RSV subgroup A Long infected in human HEp-2 cells assessed as reduction in viral infection at 20 uM pretreated for 1 hr followed by viral infection measured 24 to 72 hrs post infection by fluorescence assay relative to control; assay type: functional, Respiratory syncytial virus type A; set-up: scale not given: the % may be the effect or the level left; conditions: time 24-73 hrs
In short: (§4)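 HEp-2 cells exposed to compound at 20 μM 1 h before RSV-mGFP infection (−1 h). GFP fluorescence read at 479/517 nm at 24, 48 and 72 h post-infection. Signal normalized to the DMSO control, set as 1; ribavirin was the positive control. Mean ± SD, three independent experiments.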

[19] = test system: Respiratory syncytial virus; experiment: Antiviral activity against GFP-fused wild-type RSV subgroup A Long infected in human HEp-2 cells assessed as relative fluorescence intensity at 20 uM measured 24 to 72 hrs post infection by fluorescence assay; assay type: functional, Respiratory syncytial virus type A; in short: as §3
[20] = test system: Respiratory syncytial virus; experiment: Antiviral activity against GFP-fused wild-type RSV subgroup A Long infected in human HEp-2 cells assessed as relative fluorescence intensity at 20 uM pretreated for 1 hr followed by viral infection measured 24 to 72 hrs post infection by fluorescence assay; assay type: functional, Respiratory syncytial virus type A; conditions: time 24-73 hrs; in short: as §4

Structure (SMILES)	EC50 (Influenza A virus [1]) [µM]	RFU (Influenza A virus [2])	inhibition (Influenza A virus [3])	EC50 (Influenza A virus [3]) [µM]	selectivity ratio [4]	CC50 at 48 h [5] [µM]	Activity [6]	EC50 [6] [µM]	Activity (Influenza A virus [7])	EC50 (Influenza A virus [7]) [µM]	RFU (Influenza A virus [8])	selectivity ratio [9]	inhibition at 20 µM (Influenza A virus [10]) [%]	inhibition at 10 µM (Influenza A virus [11]) [%]	EC50 [12] [µM]	CC50 at 48 h [13] [µM]	inhibition at 20 µM (Influenza A virus [14]) [%]	inhibition at 50 µM [15] [%]	viability at 48 h, 50 µM [16] [%]	further results
CCOc1ccccc1NC(=O)CSc1c[nH]c2c(Br)c(OC)ccc12	3.25	0.14	Dose-dependent effect	3.89	3.3	> 100	Dose-dependent effect	2.92	Dose-dependent effect	1.9	0.28	> 52.6	99.7	> 85	1.5	9.65	99.7	–	–	–
CCOc1ccccc1NC(=O)CSc1c[nH]c2ccccc12	–	–	–	–	1.76	–	–	11.8	–	–	–	–	–	–	–	20.7	–	83.2	65.2	–
CCOc1ccccc1NC(=O)CSc1c[nH]c2ccc(OC)cc12	–	–	–	–	379	> 100	Dose-dependent effect	4.82	Dose-dependent effect	1.27	–	> 79.4	–	> 85	–	1830	–	–	–	Activity [17]: 99.89%; Activity [18]: 99.4%; RFU [19]: 0.11; RFU [20]: 0.06
O=C(CSc1c[nH]c2ccccc12)Nc1ccc(Cl)c(Cl)c1	–	–	–	–	1.15	–	–	32.7	–	–	–	–	–	–	–	37.5	–	77.1	81.8	–
CCOc1ccccc1NC(=O)CSc1c[nH]c2cc(Cl)ccc12	2.42	0.14	Dose-dependent effect	1.98	5.36	> 100	Dose-dependent effect	5.58	Dose-dependent effect	1.53	0.22	> 65.4	99.7	> 85	1.58	29.9	99.7	–	–	–
